Results from PubChem BioAssay.
Calls of active or inactive are those of the source.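 The calls were made as follows, unless noted: active = inhibition above 20% together with a positive visual image hit; inconclusive = visual image hit but inhibition not above 20%; inactive = no visual image hit.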

Experiments:
[1] = inhibitors of TNFa-induced NFkB p65 translocation, primary screen, imaging, HUVEC, MLSMR starter and 10KST1 sets (AID 438); details: HUVEC TNFa-induced p65 nuclear translocation; cell count: measured here: nuclei count (cytotoxicity indicator), at 2.08 µM; inhibition: at 2 µM, stronger effect = higher value, 0% TNFa-plus-vehicle, 100% no-TNFa wells;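 also: compound added about 3h40 before a 20 min TNFalpha stimulation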;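 as to inhibition: signal is the nuclear over cytoplasmic p65 intensity ratio per well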
[2] = inhibitors of mutant huntingtin aggregation, primary screen, imaging, exon1htt(103Q)mCFP cells, high-content imaging (AID 483;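 active = visual image review flags a hit and inhibition of aggregation exceeds 20%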;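 also: compound exposure lasted 3 days before fixation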;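 as to nuclei count: percent of the per-plate median nuclei count of sample wells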); details: exon1htt(103Q)mCFP cell line, aggregate imaging, at 2 µM; inhibition of aggregation: stronger effect = higher value; nuclei count: measured here: cell count, toxicity
[3] = inhibitors of E-selectin induction by TNFa, primary screen, imaging, HUVEC, immunofluorescence, MLSMR starter and 10KST1 sets (AID 487;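 active = visually confirmed hit in the image check and inhibition above 20%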;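 as to inhibition: signal is fraction of cell area covered by stained E-selectin grains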;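 as to nuclei count: 100% = median nuclei count of all wells on the same plate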); details: HUVEC TNFalpha-induced E-selectin immunofluorescence imaging, at 2 µM; inhibition: stronger effect = higher value; nuclei count: measured here: cell number, toxicity
[4] = target: Voltage-gated potassium channel subunit beta-2 (Rattus norvegicus) (UniProt P62483); test: KvBeta enzyme negative modulators, primary screen, biochemical, NADPH fluorescence (AID 622;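 active = fluorescence slope higher than the sample average by over 3 SD, cut at about -0.22 in these data, passing the limit was not always enough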;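 also: slope of raw intensity against log time taken from 70 to 1610 s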); details: recombinant KvBeta, 4-cyanobenzaldehyde reduction, at 10 µM, stronger effect = higher value
[5] = target: Voltage-gated potassium channel subunit beta-2 (Rattus norvegicus) (UniProt P62483); test: KvBeta positive modulators, primary screen, biochemical, NADPH fluorescence (AID 623;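 active = NADPH fluorescence slope more negative than the mean of all samples by about 3 SD, 99.7% confidence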;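 also: fluorescence intensity change per second fitted from 20 to 320 s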); details: Recombinant KvBeta, NADPH fluorescence decrease slope, 10 min; at 10 µM; stronger effect = lower value
[6] = target: Alpha-2C adrenergic receptor (Homo sapiens) (UniProt P18825); test: modulators of alpha2C/GIRK thallium flux, primary screen, cell-based, HEK293 alpha2C/GIRK1/2 (AID 624;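 active = fluorescence slope after compound addition differing from the mean of all screened samples at 99.7% confidence, in either direction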;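 also: slope of fluorescence ratio to pre-addition baseline per second over 15 to 24 s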); details: thallium flux BTC fluorescence, at 10 µM, actives lie on both sides
[7] = inhibitors of larval lipid processing in zebrafish, primary screen, whole organism, PED6 fluorescence, gall bladder and intestine (AID 686;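 active = a full or partial loss of lipid-probe fluorescence in the fish gall bladder, intestine or both, judged by eye; inactive = no fluorescence loss, or compound toxic to the fish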;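 also: larvae 5 to 7 days old with five fish per well; signal comes from phospholipase A2 cleavage of quenched PED6 carried via bile; overnight exposure to compound and PED6 before scoring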); details: Zebrafish larvae PED6 lipid processing, fluorescence scoring; screened at 20 µM (by protocol)
Procedure, shortened: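 Also added: quenched phospholipase substrate PED6, 100 nM final, ingested by larvae; System: zebrafish larvae, 5-7 d; Quantity: 5 larvae per well; Compound: 20 µM single dose; Schedule: overnight compound and PED6 incubation; Read-out: visual per-well fluorescence inhibition score; Measured by: By-eye fluorescence microscopy; Medium: E3.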

[8] = inhibitors of Sendai virus-induced IRF3 signaling, primary screen, TLR/RLR signaling modifier project, cell-based, Sendai virus stimulus, luciferase, 10K MLSCN set (AID 602276;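 active = inhibition at or above 50% at 10 µM; inactive = inhibition below 50%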;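 also: firefly luciferase from ISG56 promoter only with Renilla not read in this screen; 0% = Sendai virus plus DMSO and 100% = medium plus DMSO without virus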); details: HEK293 RL24 IRF3 luciferase reporter, at 10 µM, stronger effect = higher value
[9] = inhibitors of poly I:C-induced TLR3 signaling, primary screen, cell-based, poly I:C stimulus, luciferase, 10K MLSCN set (AID 602277;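 active = inhibition of the reporter signal at or above 50%; inactive = inhibition below 50%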); details: HEK293-TLR3 RL24 IRF3 luciferase reporter, at 10 µM, stronger effect = higher value

Chain of Alpha-2C adrenergic receptor (Homo sapiens) (P18825 whole entry, looked up): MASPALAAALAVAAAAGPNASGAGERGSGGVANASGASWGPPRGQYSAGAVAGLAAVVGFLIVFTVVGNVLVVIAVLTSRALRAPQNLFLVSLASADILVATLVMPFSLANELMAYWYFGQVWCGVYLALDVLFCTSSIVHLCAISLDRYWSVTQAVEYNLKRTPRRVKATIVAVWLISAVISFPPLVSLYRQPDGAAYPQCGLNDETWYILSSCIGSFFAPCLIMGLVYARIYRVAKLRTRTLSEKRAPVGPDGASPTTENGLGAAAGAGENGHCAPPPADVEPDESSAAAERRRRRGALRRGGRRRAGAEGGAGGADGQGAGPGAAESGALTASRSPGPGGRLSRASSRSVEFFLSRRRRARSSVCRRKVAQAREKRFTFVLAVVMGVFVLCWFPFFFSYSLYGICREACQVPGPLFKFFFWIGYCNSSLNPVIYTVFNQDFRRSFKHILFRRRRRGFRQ
Chain of Voltage-gated potassium channel subunit beta-2 (Rattus norvegicus) (P62483 whole entry, looked up): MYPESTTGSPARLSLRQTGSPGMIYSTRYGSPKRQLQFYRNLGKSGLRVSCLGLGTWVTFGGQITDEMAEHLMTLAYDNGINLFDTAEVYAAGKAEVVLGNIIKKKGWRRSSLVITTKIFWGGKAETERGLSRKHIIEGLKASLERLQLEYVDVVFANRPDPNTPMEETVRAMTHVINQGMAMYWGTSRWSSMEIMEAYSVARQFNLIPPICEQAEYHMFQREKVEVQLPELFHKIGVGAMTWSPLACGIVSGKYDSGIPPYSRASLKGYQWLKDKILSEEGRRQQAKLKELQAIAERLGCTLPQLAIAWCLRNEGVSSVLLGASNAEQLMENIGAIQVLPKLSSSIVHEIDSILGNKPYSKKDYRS

CSc1nnc(-c2cnccn2)n1Cc1ccccc1
386: cell count [1]
inactive: inhibition [1] 2.9% | inhibition of aggregation [2] -2.6% | inhibition [3] 5.7% | fluorescence slope [4] -0.481 | NADPH fluorescence slope [5] -5.6e-07 | slope [6] 0.00544 | outcome [7] | inhibition [8] -5.1% | inhibition [9] 2.59%
121%: nuclei count [3]
101%: nuclei count [2]

COc1ccc(NC(=O)Nc2ccc(N3CCCC3=O)cc2)cc1OC
462: cell count [1]
120%: nuclei count [3]
inactive: inhibition [1] 4% | inhibition of aggregation [2] -6.3% | inhibition [3] -4.9% | fluorescence slope [4] -0.368 | NADPH fluorescence slope [5] -3.2e-05 | slope [6] 0.0047 | outcome [7] | inhibition [8] 4.01% | inhibition [9] -16.1%
102%: nuclei count [2]

O=C1c2oc3ccccc3c(=O)c2C(c2cccnc2)N1Cc1ccco1 (centres undefined)
389: cell count [1]
110%: nuclei count [2]
inactive: inhibition [1] -2.7% | inhibition of aggregation [2] -2.7% | inhibition [3] -107% | fluorescence slope [4] -0.48 | NADPH fluorescence slope [5] -3.2e-05 | slope [6] 0.00687 | outcome [7] | inhibition [8] -0.371% | inhibition [9] 8.46%
111%: nuclei count [3]

COc1ccccc1N(CC(=O)NC1CCCC1)C(=O)CCC(=O)Nc1cc(C)on1
inactive: inhibition [1] -8.6% | inhibition of aggregation [2] 10.8% | inhibition [3] -29.3% | fluorescence slope [4] -0.408 | NADPH fluorescence slope [5] -5.9e-05 | slope [6] 0.00447 | outcome [7] | inhibition [8] -11.8% | inhibition [9] -11.2%
102%: nuclei count [3]
566: cell count [1]
96.8%: nuclei count [2]

CCC(=O)Nc1cc(Cl)ccc1N1CCN(C(=O)CC)CC1
102%: nuclei count [2]
376: cell count [1]
90.8%: nuclei count [3]
inactive: inhibition [1] 2.1% | inhibition of aggregation [2] 16.1% | inhibition [3] -17.9% | fluorescence slope [4] -0.465 | NADPH fluorescence slope [5] -1.2e-05 | slope [6] 0.00532 | outcome [7] | inhibition [8] 18.6% | inhibition [9] 16.6%

CCOC(=O)c1cnc(-n2nc(C)cc2C)nc1N1CC(C)OC(C)C1 (centres undefined)
654: cell count [1]
96.9%: nuclei count [3]
69.8%: nuclei count [2]
inactive: inhibition [1] -15.5% | inhibition of aggregation [2] 29.7% | inhibition [3] -1.6% | fluorescence slope [4] -0.411 | NADPH fluorescence slope [5] -3.9e-05 | slope [6] 0.00483 | outcome [7] | inhibition [8] -6.36% | inhibition [9] 6.34%

CC(=O)c1ccc(N2CCN(C(=O)c3cc(C)on3)CC2)cc1
319: cell count [1]
80.7%: nuclei count [3]
inactive: inhibition [1] 0% | inhibition of aggregation [2] 18.7% | inhibition [3] 40.6% | fluorescence slope [4] -0.465 | NADPH fluorescence slope [5] -4.5e-05 | slope [6] 0.00513 | outcome [7] | inhibition [8] 2.68% | inhibition [9] -0.354%
102%: nuclei count [2]

CN(C)c1ccc(NC(=O)Nc2cccc(Cl)c2)cc1
109%: nuclei count [3]
inactive: inhibition [1] 2.3% | inhibition of aggregation [2] 1.1% | inhibition [3] -10% | fluorescence slope [4] -0.436 | NADPH fluorescence slope [5] -3.6e-05 | slope [6] 0.00643 | outcome [7] | inhibition [8] -43.6% | inhibition [9] -104%
387: cell count [1]
106%: nuclei count [2]

COc1ccc(N=C2C(=O)Nc3ccccc32)cc1
138%: nuclei count [3]
inactive: inhibition [1] 2.4% | inhibition of aggregation [2] -5% | inhibition [3] -96.7% | fluorescence slope [4] -0.374 | NADPH fluorescence slope [5] -1.5e-06 | slope [6] 0.00431 | outcome [7] | inhibition [8] 13% | inhibition [9] 28.1%
100%: nuclei count [2]
617: cell count [1]

COc1cccc(OCc2nnc(SCC(=O)OCc3ccccc3)o2)c1
inactive: inhibition [1] 3.3% | inhibition of aggregation [2] 1.6% | inhibition [3] -31.4% | fluorescence slope [4] -0.267 | NADPH fluorescence slope [5] -4.9e-06 | slope [6] 0.00652 | outcome [7] | inhibition [8] 10.1% | inhibition [9] 7.69%
328: cell count [1]
99.2%: nuclei count [2]
108%: nuclei count [3]

COc1ccccc1C1N(c2ccc(F)cc2)C(=O)C2CCCN21 (centres undefined)
inactive: inhibition [1] -3.9% | inhibition of aggregation [2] 7.1% | inhibition [3] 27.9% | fluorescence slope [4] -0.377 | NADPH fluorescence slope [5] -7.5e-05 | slope [6] 0.00544 | outcome [7] | inhibition [8] 9.07% | inhibition [9] 14.8%
91.4%: nuclei count [3]
84.3%: nuclei count [2]
429: cell count [1]

O=C1OCCC1Sc1ncnc2sccc12 (centres undefined)
110%: nuclei count [3]
125%: nuclei count [2]
498: cell count [1]
inactive: inhibition [1] -6.8% | inhibition of aggregation [2] -0.5% | inhibition [3] -1.7% | fluorescence slope [4] -0.376 | NADPH fluorescence slope [5] -7.9e-05 | slope [6] 0.00502 | outcome [7] | inhibition [8] 9.26% | inhibition [9] 12.3%
